Assay results reported in ChEMBL document CHEMBL1135416, “Nonpeptide bradykinin B2 receptor antagonists: conversion of rodent-selective bradyzide analogues into potent, orally-active human bradykinin B2 receptor antagonists” (J Med Chem, 2002).
Values after ≈ are worked out from the molar mass of the structure shown.

Columns and labels:
B2 bradykinin receptor [1] = target: T1, B2 bradykinin receptor (Rattus norvegicus, UniProt P25023); assay: Inhibition of specific binding of [3H]-BK (1 nM) to rat Bradykinin receptor B2 by 50% in NG108-15 cell membranes; set-up: species or system Membrane
T1 sequence (P25023 whole entry): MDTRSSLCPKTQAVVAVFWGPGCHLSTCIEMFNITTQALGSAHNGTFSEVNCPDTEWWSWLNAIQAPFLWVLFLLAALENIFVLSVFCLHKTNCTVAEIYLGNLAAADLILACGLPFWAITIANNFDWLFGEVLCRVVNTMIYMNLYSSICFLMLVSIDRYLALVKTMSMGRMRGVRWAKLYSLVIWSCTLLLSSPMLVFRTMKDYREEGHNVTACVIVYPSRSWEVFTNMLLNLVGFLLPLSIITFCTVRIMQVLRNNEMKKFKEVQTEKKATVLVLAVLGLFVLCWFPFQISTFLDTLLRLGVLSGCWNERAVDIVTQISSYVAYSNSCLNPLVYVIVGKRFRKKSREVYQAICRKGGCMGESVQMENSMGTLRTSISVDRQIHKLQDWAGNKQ
Summary of the method: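 NG108-15 cell membranes (rodent B2) were diluted to about 0.3 mg/mL protein in 25 mM potassium phosphate pH 6.5 with 1 mM EGTA, 0.1 mM bacitracin, chymostatin and BSA. [3H]BK was 1 nM and nonspecific binding was set with 10 µM BK. Incubation was 60 min at 4 °C, followed by PEI-soaked GF/B filtration, a cold phosphate pH 6.5 wash and scintillation counting. Ki was derived from IC50 (Cheng–Prusoff). Data are mean ± SEM of ≥3 experiments in triplicate.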

B2 bradykinin receptor [2] = target: T2, B2 bradykinin receptor (Homo sapiens, UniProt P30411); assay: Displacement of [3H]BK (1 nM) from human Bradykinin receptor B2 expressed in Cos-7 cells; assay type: cell-based
T2 sequence (P30411 whole entry): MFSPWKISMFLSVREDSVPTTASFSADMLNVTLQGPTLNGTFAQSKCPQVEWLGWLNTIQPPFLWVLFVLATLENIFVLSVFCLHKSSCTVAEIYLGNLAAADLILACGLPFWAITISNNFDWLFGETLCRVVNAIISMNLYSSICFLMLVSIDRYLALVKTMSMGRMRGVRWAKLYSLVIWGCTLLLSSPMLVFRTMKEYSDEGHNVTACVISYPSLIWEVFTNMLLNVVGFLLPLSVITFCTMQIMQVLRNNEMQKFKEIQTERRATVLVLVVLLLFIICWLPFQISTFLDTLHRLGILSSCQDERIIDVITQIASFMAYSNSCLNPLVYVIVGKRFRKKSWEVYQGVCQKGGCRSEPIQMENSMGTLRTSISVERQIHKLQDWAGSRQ
Summary of the method: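 [3H]BK was 1 nM and nonspecific binding was set with 10 µM BK. Incubation was 60 min at 4 °C, then GF/B filtration, a cold 50 mM Tris pH 7.4 wash and counting. Ki was derived from IC50 (Cheng–Prusoff). Data are mean ± SEM of ≥3 triplicate experiments.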

B2 bradykinin receptor [3] = target: T1, B2 bradykinin receptor; assay: Inhibition of increase in [Ca2+] efflux from NG108-15 cells caused by activation of rat Bradykinin receptor B2; assay type: functional, cell-based
Rattus norvegicus [4] = species: Rattus norvegicus; assay: Reversal of turpentine-induced mechanical […] in rats; assay type: functional
Summary of the method: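 Rats received an intraplantar injection of 50 µL turpentine/paraffin (1:1) into the left hind paw. Three days later, compound or vehicle was given orally or iv, and the paw withdrawal threshold (mean of two readings) was taken 1 h later. ED50 was the dose giving 50% of maximum reversal. Efficacy was the maximum reversal as % of the pre-turpentine threshold.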

[5] = Solubility at pH 7.4; assay type: physicochemical; settings: buffer
B2 bradykinin receptor [6] = target: T2, B2 bradykinin receptor; assay: Antagonism of the [Ca2+] efflux actions of the human Bradykinin receptor B2 (WI38 fibroblasts); assay type: functional
B2 bradykinin receptor [7] = target: T2, B2 bradykinin receptor; assay: Antagonism of the [Ca2+] efflux actions of the human Bradykinin receptor B2 (SK-N-SH neuroblastoma); assay type: functional
B2 bradykinin receptor [8] = target: T1, B2 bradykinin receptor; assay: Inhibition of Bradykinin receptor B2-mediated contractions of rat uterus smooth muscle; assay type: functional, tissue-based
Rattus norvegicus [9] = species: Rattus norvegicus; assay: Reversal of FCAT-induced mechanical […] in rats; assay type: functional
Summary of the method: (§1)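 Female Sprague-Dawley rats (100-120 g) under light enflurane received 100 µL FCA into one knee. Three to six days later, each hind paw was placed on a pressure transducer with the uninjected leg bearing 100 g, and the load tolerated by the injected leg was read half-hourly. Compounds were given after three control readings. The response was expressed as % maximal reversal (100% = equal load on both legs).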

B2 bradykinin receptor [10] = target: T2, B2 bradykinin receptor; assay: Antagonism of the [Ca2+] efflux actions of human Bradykinin receptor B2 (WI38 fibroblasts); assay type: functional
B2 bradykinin receptor [11] = target: T2, B2 bradykinin receptor; assay: Antagonism of the [Ca2+] efflux actions of human Bradykinin receptor B2 (SK-N-SH neuroblastoma); assay type: functional
Rattus norvegicus [12] = species: Rattus norvegicus; assay: Duration of action (excess) in FCAT-induced mechanical […] in rats; assay type: functional
Rattus norvegicus [13] = species: Rattus norvegicus; assay: Oral efficacy against FCAT-induced mechanical […] in rats; assay type: functional; summary of the method: as §1

Row | SMILES | Ki (B2 bradykinin receptor [1]) [nM] | Ki (B2 bradykinin receptor [2]) [nM] | also measured
1 | CN(C)CCCN(C)CCNC(=O)[C@@H]1CCCN1S(=O)(=O)c1ccc(N/N=C(\S)NC(c2ccccc2)c2ccccc2)c([N+](=O)[O-])c1 | 0.023 | 119 | 
2 | CN(C)CCCN(C)CCCNC(=O)[C@@H]1CCCN1S(=O)(=O)c1ccc(N/N=C(\S)NC(c2ccccc2)c2ccccc2)c([N+](=O)[O-])c1 | 0.31 | 95 | 
3 | CN(C)CCN(C)CCNC(=O)[C@@H]1CCCN1S(=O)(=O)c1ccc(NNC(=O)NC(c2ccccc2)c2ccccc2)c(Cl)c1 | 7.3 |  | 
4 | CN(C)CCN(C)CCNC(=O)[C@@H]1CCCN1S(=O)(=O)c1ccc(N/N=C(\S)NC(c2ccccc2Cl)c2ccccc2Cl)c([N+](=O)[O-])c1 | 5.46 | 34.1 | 
5 | CN(C)CCCN(C)CCNC(=O)[C@@H]1CCCN1S(=O)(=O)c1ccc(N/N=C(\S)NC2c3ccccc3-c3ccccc32)c([N+](=O)[O-])c1 |  | 645 | 
6 | CN(C)CCCN(C)CCNC(=O)c1cccn1S(=O)(=O)c1ccc(NNC(=O)NC2c3ccccc3CCc3ccccc32)c(Cl)c1 |  | 253 | 
7 | CN(C)CCN(C)CCNC(=O)c1cccn1S(=O)(=O)c1ccc(NNC(=S)NC(c2ccccc2)c2ccccc2)c([N+](=O)[O-])c1 |  | 237 | 
8 | CN(C)CCN(C)CCNC(=O)[C@@H]1CCCN1S(=O)(=O)c1ccc(NNC(=S)NC(c2ccccc2)c2ccccc2)c([N+](=O)[O-])c1 |  | 772 | Time (Rattus norvegicus [12]): 4 h; ED50 (Rattus norvegicus [13]): 0.84 µmol/kg
9 | CN(C)CCN(C)CCNC(=O)[C@H]1CCCN1S(=O)(=O)c1ccc(NNC(=S)NC(c2ccccc2)c2ccccc2)c([N+](=O)[O-])c1 |  | 1430 | 

Second part, led by results:

Row | Ki (B2 bradykinin receptor [1]) [nM] | Ki (B2 bradykinin receptor [2]) [nM] | SMILES | also measured
10 | 14.5 | 4.67 | CN(C)CCN(C)CCNC(=O)[C@@H]1CCCN1S(=O)(=O)c1ccc(NNC(=S)NC2c3ccccc3CCc3ccccc32)c([N+](=O)[O-])c1 | 
11 | 176 | 2.79 | CN(C)CCCN(C)CCNC(=O)c1cccn1S(=O)(=O)c1ccc(NNC(=O)NC2c3ccccc3CCc3ccccc32)c([N+](=O)[O-])c1 | IC50 (B2 bradykinin receptor [3]): 141 nM; ED50 (Rattus norvegicus [4]): 0.32 µmol/kg; solubility [5]: 0.4 mg/mL (≈ 569 µM); IC50 (B2 bradykinin receptor [6]): 55 nM; IC50 (B2 bradykinin receptor [7]): 12 nM; IC50 (B2 bradykinin receptor [8]): 1.9 nM; ED50 (Rattus norvegicus [9]): 0.027 µmol/kg
12 | 64.5 | 1.47 | CN(C)CCN(C)CCNC(=O)c1cccn1S(=O)(=O)c1ccc(N/N=C(\S)NC2c3ccccc3CCc3ccccc32)c([N+](=O)[O-])c1 | 
13 | 10.7 | 0.79 | CN(C)CCCN(C)CCNC(=O)[C@@H]1CCCN1S(=O)(=O)c1ccc(NNC(=O)NC2c3ccccc3CCc3ccccc32)c([N+](=O)[O-])c1 | IC50 (B2 bradykinin receptor [3]): 105 nM; IC50 (B2 bradykinin receptor [10]): 17 nM; ED50 (Rattus norvegicus [4]): 0.11 µmol/kg; IC50 (B2 bradykinin receptor [11]): 91 nM; IC50 (B2 bradykinin receptor [8]): 2.4 nM; ED50 (Rattus norvegicus [9]): 0.043 µmol/kg
